Hits are enriched below; roughly 1.8% of the tested compounds scored in any of these assays.
GSTO1 inh – counter-screen for RBBP9 inhibitors: inhibitors of human GSTO1. P78417. recombinant GSTO1, activity-based probe fluorescence polarization. inhibition, % at 5.96 µM. 1.1% of 300,000 active. AID 1974;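 active = inhibition above the campaign mean inhibition plus 3 SD, cut at about 35% in these data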;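 also: 0% = GSTO1-1 with DMSO and 100% = wells lacking GSTO1-1 enzyme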
Target sequence (P78417 whole entry, looked up): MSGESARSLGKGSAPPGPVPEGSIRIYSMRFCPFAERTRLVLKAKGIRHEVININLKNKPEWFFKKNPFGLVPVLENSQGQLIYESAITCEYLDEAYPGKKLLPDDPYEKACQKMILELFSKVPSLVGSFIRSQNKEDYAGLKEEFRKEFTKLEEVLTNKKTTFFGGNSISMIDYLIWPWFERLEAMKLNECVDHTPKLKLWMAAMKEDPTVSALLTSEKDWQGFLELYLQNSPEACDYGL
CTSL1 counter – blocks F. hepatica cathepsin L1 in PFM18AAP counter-screen | inhibition, % at 5.96 µM | 0.49% of 300,000 active | recombinant F. hepatica cathepsin L1, Z-Leu-Arg-MCA fluorescence;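 active = inhibition above the mean of all tested compounds plus 3 SD, set per screening campaign, cut at about 17% in these data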;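 also: 0% = plate median of test compound wells and 100% = 1 µM Z-Phe-Ala-diazomethylketone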
PAD4 FP inh – inhibitors of human PAD4; recombinant PAD4, RCA probe fluorescence polarization; inhibition, % at 6.36 µM; 0.41% of 330,000 active;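 active = percent inhibition above a cutoff equal to the mean of all tested compounds plus 3 SD, cut at about 15% in these data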;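 also: 0% = PAD4 with RCA probe and DMSO and 100% = probe without PAD4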
Apaf-1 inh – blocks human Apaf-1 apoptosome activity; inhibition, % at 20 µM; O14727; 0.71% of 330,000 active; reconstituted apoptosome caspase-3 activity, DEVD-Rh110 fluorescence; AID 489030; active = inhibition of at least 40% at 20 µM;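 also: plate controls were DMSO wells for no effect and DEVD-CHO caspase inhibitor wells for full effect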
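Material: reconstituted apoptosome with Apaf-1, cytochrome c, caspase-9, procaspase-3, dATP / Buffer or medium: pH 7.5 Hepes buffer with CHAPS, BSA, DTT / Also added: cytochrome c with DEVD-Rh110 / Schedule: compound with Apaf-1, dATP, procaspase-3 30 min, then 50 min reaction, room temperature / Technique: rhodamine 110 fluorescence at Ex 480/Em 540 nm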
TDP2 inh – TDP2 (human) inhibition, absorbance primary screen; recombinant TDP2, T5PNP hydrolysis, p-nitrophenol absorbance 415 nm; O95551; inhibition, % at 12.8 µM; 0.34% of 370,000 active;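 active = inhibition above the mean of all tested compounds plus 3 SD, set per campaign, cut at about 25% in these data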;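 also: 0% = DMSO with enzyme and 100% = buffer with substrate but no TDP2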
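Test system: human TDP2 enzyme; Input: 120 nM TDP2 per well; Buffer or medium: Mg2+-containing Tris-HCl buffer, pH 7.5; Reagent: 5 mM T5PNP; Dosing: 12.8 µM single point, 1% DMSO; Incubation: reaction 2 h, 37 °C; Detection: p-Nitrophenol epi absorbance; Read-out: % inhibition relative to enzyme-containing and enzyme-free wells; Replicates: single well per compound.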
Apaf-1 inh conf – confirmation of Apaf-1 inhibitors. shares compounds with Apaf-1 inh. reconstituted apoptosome, caspase-3 DEVD-Rh110 fluorescence. inhibition, % at 20 µM. 25% of 1,800 active. AID 504614;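 active = mean inhibition of at least 40% at 20 µM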;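 also: plate controls were DMSO wells for no effect and DEVD-CHO caspase inhibitor control wells for full effect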
Rh110 quench – Rh110 signal interference in Apaf-1 inhibitor counter-screen; shares compounds with Apaf-1 inh; Rh110 fluorescence interference, quenched caspase reaction; activation (fluorescence interference), % at 20 µM; 1,800 tested, under 10 active;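 active = signal rise of 40% or more at 20 µM, treated as a fluorescence artifact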
* hit, by the source's call.

Screening c1cc(SC2CCCCC2)cc(-c2nc3cnccn3c2NC2CCCCC2)c1 returned PAD4 FP inh -1, Apaf-1 inh 41*, TDP2 inh 7, Apaf-1 inh conf 26 and Rh110 quench 14.
For O=C(/C=C/c1ccc(-c2ccccc2[N+](=O)[O-])o1)c1ccc(Br)cc1 the results were GSTO1 inh 10, CTSL1 counter 1, PAD4 FP inh -14, Apaf-1 inh 49*, TDP2 inh 14, Apaf-1 inh conf 39 and Rh110 quench 7.
Screening Cc1cnc(NC(=O)CSc2ncc(-c3ccccc3)n2Cc2ccco2)s1 returned GSTO1 inh -3, CTSL1 counter 3, PAD4 FP inh -1, Apaf-1 inh 42*, TDP2 inh 4, Apaf-1 inh conf 21 and Rh110 quench 11.
`N#Cc1ccc(C23CC4(C2)[C@H](CN(Cc2ccc(-c5ccccc5)cc2)[C@@H]4c2ccccc2)C3c2ccc(C(F)(F)F)cc2)cc1` (stereo not given in full) gave GSTO1 inh 2, CTSL1 counter 16, PAD4 FP inh 2, Apaf-1 inh 45*, TDP2 inh -1, Apaf-1 inh conf 5 and Rh110 quench 8.
For O=C(Nc1ccccc1)c1ccc(C(=O)Nc2ccccc2)nc1 the results were GSTO1 inh 1, CTSL1 counter 0, PAD4 FP inh -2, Apaf-1 inh -3 and TDP2 inh -4.
For Cc1ccc(S(=O)(=O)CCC(=O)NCc2ccccc2Cl)cc1 the results were GSTO1 inh 1, CTSL1 counter -2, PAD4 FP inh -6, Apaf-1 inh -12 and TDP2 inh -5.
`COc1ccc(CCN2C(=O)c3[nH]nc(-c4ccccc4O)c3C2c2cccc(Cl)c2)cc1` (stereo not given) gave GSTO1 inh -19, CTSL1 counter -4, PAD4 FP inh -4, Apaf-1 inh 41*, TDP2 inh -14, Apaf-1 inh conf 10 and Rh110 quench 13.
`CC(C)CN(CC(C)C)C(=O)CSc1nc2cccnc2n1C` gave TDP2 inh 6.
`COCCOc1cc(NCc2ccccc2)c2ncn(C(C)C)c2c1` gave PAD4 FP inh -9, Apaf-1 inh 68*, TDP2 inh 22, Apaf-1 inh conf 29 and Rh110 quench 1.
`C#CCOCCOCCOCCNc1nc(N2CCN(C(=O)[C@H]([C@@H](C)CC)n3cc(CCCCN)nn3)CC2)nc(N2CCN(C(=O)[C@H]([C@@H](C)CC)n3cc(CCCN=C(N)N)nn3)CC2)n1` gave GSTO1 inh 4, CTSL1 counter 1, PAD4 FP inh -4, Apaf-1 inh 46*, TDP2 inh 4, Apaf-1 inh conf 3 and Rh110 quench 5.
For CCCC[C@H](C(=O)N(C)c1cccc(OC)c1)[C@@H](O)c1ccc(Cl)cc1 the results were TDP2 inh -5.
For C[C@@H]1OC(C2CCCCC2)N(C)[C@H]2C[C@H]3c4[nH]c5c(-c6ccccc6)cccc5c4CCN3C(=O)[C@@H]12 (stereo not given in full) the results were TDP2 inh -2.
Cc1c(CCO)c(=O)[nH]n1S(=O)(=O)c1ccccc1 was read as GSTO1 inh -1, CTSL1 counter -3, PAD4 FP inh 1, Apaf-1 inh -1 and TDP2 inh 6.

Assay outcomes deposited in PubChem BioAssay by several laboratories.
